Test results from ChEMBL document CHEMBL1177722, “Computer-aided identification of Trypanosoma brucei uridine diphosphate galactose 4'-epimerase inhibitors: toward the development of novel therapies for African sleeping sickness” (J Med Chem, 2010).

How the values were obtained:
[1] = target: T1, UDP-galactose 4-epimerase (Trypanosoma brucei, UniProt Q8T8E9); assay: Inhibition of hexahistidine-tagged Trypanosoma brucei UDP-galactose-4'epimerase expressed in Escherichia coli
T1 sequence (Q8T8E9 whole entry): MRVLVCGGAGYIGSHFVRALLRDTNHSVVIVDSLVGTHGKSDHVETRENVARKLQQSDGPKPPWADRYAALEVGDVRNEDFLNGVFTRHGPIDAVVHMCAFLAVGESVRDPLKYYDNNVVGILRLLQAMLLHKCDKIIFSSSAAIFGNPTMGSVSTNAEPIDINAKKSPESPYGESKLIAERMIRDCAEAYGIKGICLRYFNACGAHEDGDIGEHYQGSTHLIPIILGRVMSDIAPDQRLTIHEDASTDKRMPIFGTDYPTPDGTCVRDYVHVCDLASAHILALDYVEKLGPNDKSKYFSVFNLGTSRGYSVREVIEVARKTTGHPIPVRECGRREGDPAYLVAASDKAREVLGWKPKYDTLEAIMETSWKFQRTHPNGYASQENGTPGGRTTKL
Summary of the method: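 Recombinant enzyme reacted with 100 μM UDP-Gal and 100 μM β-NAD+ (5 μg/mL enzyme, 1 mM Tris pH 7.6, 1% DMSO), with or without inhibitor (0.03-100 μM), at 37 °C for 30 min. Quenched with NaOH. UDP-Gal to UDP-Glc conversion followed by HPAEC, detection at 260 nm. IC50 from a four-parameter fit over three independent experiments.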

Trypanosoma brucei = assay: Antitrypanosomal activity against Trypanosoma brucei after 3 days by alamar blue assay; assay type: functional, organism-based; details: 72 h
Summary of the method: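 Cultured T. brucei seeded at 1 × 10^4 cells/ml in 384-well format, incubated with or without inhibitor (100 μM to 30 nM) for three days; viable cells then counted by Alamar Blue read-out; EC50 derived from the dose series.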

MRC5 = assay: Cytotoxicity against human MRC5 cells after 3 days by alamar blue assay; assay type: cell-based; details: MRC5, 72 h
Summary of the method: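 Cultured human MRC5 cells at 1 × 10^4 cells/ml in 384-well format, incubated with or without inhibitor over 100 μM to 30 nM for three days. Viable cell number then counted by Alamar blue.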

| SMILES | IC50 [1] | EC50 (Trypanosoma brucei) | EC50 (MRC5) |
| --- | --- | --- | --- |
| O=C(O)c1ccccc1-c1ccccc1C(=O)Nc1ccc2c(c1)-c1ccccc1C2 | 4.2 µM | > 50 µM | > 50 µM |
| O=C(O)c1ccccc1-c1ccccc1C(=O)Nc1cc2c3ccccc3ccc2c2ccccc12 | 2.6 µM | – | > 50 µM |
| O=C(O)c1ccccc1-c1ccccc1C(=O)Nc1ccc2c(c1)oc(=O)c1ccccc12 | 3.2 µM | – | > 50 µM |
| CCn1c2ccccc2c2cc(NC(=O)c3ccccc3-c3ccccc3C(=O)O)ccc21 | 5.6 µM | > 50 µM | > 50 µM |
| COC1C(OC(=O)c2ccc(C)[nH]2)C(O)C(Oc2ccc3c(O)c(NC(=O)c4ccc(O)c(CC=C(C)C)c4)c(=O)oc3c2Cl)OC1(C)C (centres undefined) | 5 µM | 4.4 µM | > 50 µM |
| O=C(O)c1cc(Cl)ccc1-c1ccc(Cl)cc1C(=O)NC1=CC2=C(CC1)c1c(Cl)cc(Cl)cc1C2 | 1.8 µM | > 50 µM | 35.2 µM |
| O=C(O)c1ccccc1-c1ccccc1C(=O)Nc1ccc2c(c1)nc(O)c1ccccc12 | 3.6 µM | > 50 µM | > 50 µM |
| O=C(O)c1ccccc1-c1ccccc1C(=O)Nc1ccc2c(c1)C(O)c1ccccc1-2 (centres undefined) | 6.8 µM | > 50 µM | > 50 µM |
| O=C(O)c1cc(Cl)ccc1-c1ccc(Cl)cc1C(=O)Nc1ccc2c(c1)Cc1ccccc1-2 | 3.3 µM | – | > 50 µM |
| O=C(O)c1ccccc1-c1ccccc1C(=O)Nc1ccc2c(c1)Cc1ccccc1-2 | 4.6 µM | > 50 µM | > 50 µM |
| O=C(O)c1ccccc1-c1ccccc1C(=O)Nc1ccc2c(c1)C(=O)c1ccccc1-2 | 2.8 µM | > 50 µM | > 50 µM |
| O=C(O)c1ccccc1-c1ccccc1C(=O)Nc1ccc2c(c1)Cc1cc(F)ccc1-2 | 3.8 µM | > 50 µM | > 50 µM |
| O=C(O)c1ccccc1-c1ccccc1C(=O)Nc1ccc2c(c1)Cc1cc(NC(=O)c3ccccc3-c3ccccc3C(=O)O)ccc1-2 | 0.9 µM | > 50 µM | > 50 µM |
| O=C(O)c1ccccc1-c1ccccc1C(=O)Nc1cccc2c1-c1ccccc1C2 | 8 µM | > 50 µM | > 50 µM |
